According to ChEMBL document CHEMBL1121616, “Bradykinin analogues containing N alpha-methyl amino acids” (1980):
Where “and” joins values, the source holds several entries; their conditions need not be identical. Identical values can stand only once. Non-standard residues stand in square brackets, D forms with d. Residues, ends and D or L forms follow the SMILES beside them. NMeR = CN[C@@H](CCCNC(=N)N)C(=O)O; NMeF = CN[C@@H](Cc1ccccc1)C(=O)O; Sar = CNCC(=O)O

Experiments:
Cavia porcellus [1] = organism: Cavia porcellus; assay: Compound was evaluated for muscle stimulating potency in isolated guinea pig ilea relative to bradykinin triacetate (1); format: functional, Muscle tissue
Procedure, shortened: (§1)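 Isolated guinea pig ileum segments were used in four-point parallel-line bioassays against bradykinin triacetate, with potency calculated on a weight basis. Doses were given at 4-min intervals in a randomized block design, and the bath was rinsed after peak contraction. Relative potency and fiducial limits were estimated from contraction magnitudes by Finney's method. Only assays without significant deviation from parallelism were accepted.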

Cavia porcellus [2] = organism: Cavia porcellus; assay: Compound was evaluated for mean percent change from control contractions of isolated guinea pig ilea produced by Prostaglandin E2 (PGE2) at a concentration of 10 ug/mL; format: functional
Procedure, shortened: (§2)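 Isolated guinea pig ileum segments. Two control contractions to each agonist were elicited at regular 3- or 4-min intervals. Three sets of contractions were then elicited in the presence of the test compound, the first set used for equilibration. The mean of the last two treated sets was compared with the mean of the controls and expressed as percent change.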

Cavia porcellus [3] = organism: Cavia porcellus; assay: Compound was evaluated for mean percent change from control contractions of isolated guinea pig ilea produced by Acetylcholine (ACh) at a concentration of 10 ug/mL; format: functional; procedure, shortened: as §2
Cavia porcellus [4] = organism: Cavia porcellus; assay: Compound was evaluated for mean percent change from control contractions of isolated guinea pig ilea produced by Bradykinin (Brdkn) at a concentration of 10 ug/mL; format: functional; procedure, shortened: as §2
Cavia porcellus [5] = organism: Cavia porcellus; assay: Compound was evaluated for mean percent change from control contractions of isolated guinea pig ilea produced by Acetylcholine (ACh) at a concentration of 3 ug/mL; format: functional; procedure, shortened: as §2
Cavia porcellus [6] = organism: Cavia porcellus; assay: Compound was evaluated for mean percent change from control contractions of isolated guinea pig ilea produced by Bradykinin (Brdkn) at a concentration of 1 ug/mL; format: functional; procedure, shortened: as §2
Cavia porcellus [7] = organism: Cavia porcellus; assay: Compound was evaluated for mean percent change from control contractions of isolated guinea pig ilea produced by Acetylcholine (ACh) at a concentration of 1 ug/mL; format: functional; procedure, shortened: as §2
Cavia porcellus [8] = organism: Cavia porcellus; assay: Compound was evaluated for mean percent change from control contractions of isolated guinea pig ilea produced by Prostaglandin E2 (PGE2) at a concentration of 1 ug/mL; format: functional; procedure, shortened: as §2
Cavia porcellus [9] = organism: Cavia porcellus; assay: Compound was evaluated for mean percent change from control contractions of isolated guinea pig ilea produced by Bradykinin (Brdkn) at a concentration of 3 ug/mL; format: functional; procedure, shortened: as §2
Cavia porcellus [10] = organism: Cavia porcellus; assay: Compound was evaluated for mean percent change from control contractions of isolated guinea pig ilea produced by Prostaglandin E2 (PGE2) at a concentration of 3 ug/mL; format: functional; procedure, shortened: as §2
Cavia porcellus [11] = organism: Cavia porcellus; assay: Compound was evaluated for mean percent change from control contractions of isolated guinea pig ilea produced by Prostaglandin E2 (PGE2) at a concentration of 30 ug/mL; format: functional; procedure, shortened: as §2
Cavia porcellus [12] = organism: Cavia porcellus; assay: Compound was evaluated for mean percent change from control contractions of isolated guinea pig ilea produced by Acetylcholine (ACh) at a concentration of 30 ug/mL; format: functional; procedure, shortened: as §2
Cavia porcellus [13] = organism: Cavia porcellus; assay: Compound was evaluated for mean percent change from control contractions of isolated guinea pig ilea produced by Bradykinin (Brdkn) at a concentration of 30 ug/mL; format: functional; procedure, shortened: as §2
Cavia porcellus [14] = organism: Cavia porcellus; assay: Compound was evaluated for mean percent change from control contractions of isolated guinea pig ilea produced by Acetylcholine (ACh) at a concentration of 10.0 ug/mL; format: functional; procedure, shortened: as §2
Cavia porcellus [15] = organism: Cavia porcellus; assay: Compound was evaluated for mean percent change from control contractions of isolated guinea pig ilea produced by Acetylcholine (ACh) at a concentration of 0.1 ug/mL; format: functional; procedure, shortened: as §2
Cavia porcellus [16] = organism: Cavia porcellus; assay: Compound was evaluated for mean percent change from control contractions of isolated guinea pig ilea produced by Prostaglandin E2 (PGE2) at a concentration of 0.01 ug/mL; format: functional; procedure, shortened: as §2
Cavia porcellus [17] = organism: Cavia porcellus; assay: Compound was evaluated for mean percent change from control contractions of isolated guinea pig ilea produced by Acetylcholine (ACh) at a concentration of 1.0 ug/mL; format: functional; procedure, shortened: as §2
Cavia porcellus [18] = organism: Cavia porcellus; assay: Compound was evaluated for mean percent change from control contractions of isolated guinea pig ilea produced by Prostaglandin E2 (PGE2) at a concentration of 0.1 ug/mL; format: functional; procedure, shortened: as §2
Cavia porcellus [19] = organism: Cavia porcellus; assay: Compound was evaluated for mean percent change from control contractions of isolated guinea pig ilea produced by Bradykinin (Brdkn) at a concentration of 1.0 ug/mL; format: functional; procedure, shortened: as §2
Cavia porcellus [20] = organism: Cavia porcellus; assay: Compound was evaluated for mean percent change from control contractions of isolated guinea pig ilea produced by Bradykinin (Brdkn) at a concentration of 0.01 ug/mL; format: functional; procedure, shortened: as §2
Cavia porcellus [21] = organism: Cavia porcellus; assay: Compound was evaluated for mean percent change from control contractions of isolated guinea pig ilea produced by Bradykinin (Brdkn) at a concentration of 0.1 ug/mL; format: functional; procedure, shortened: as §2
Cavia porcellus [22] = organism: Cavia porcellus; assay: Compound was evaluated for mean percent change from control contractions of isolated guinea pig ilea produced by Acetylcholine (ACh) at a concentration of 0.01 ug/mL; format: functional; procedure, shortened: as §2
Cavia porcellus [23] = organism: Cavia porcellus; assay: Compound was evaluated for mean percent change from control contractions of isolated guinea pig ilea produced by Prostaglandin E2 (PGE2) at a concentration of 10.0 ug/mL; format: functional; procedure, shortened: as §2
Cavia porcellus [24] = organism: Cavia porcellus; assay: Compound was evaluated for mean percent change from control contractions of isolated guinea pig ilea produced by Bradykinin (Brdkn) at a concentration of 10.0 ug/mL; format: functional; procedure, shortened: as §2
Cavia porcellus [25] = organism: Cavia porcellus; assay: Compound was evaluated for muscle stimulating potency in isolated guinea pig ilea; format: functional, Muscle tissue; procedure, shortened: as §1

Row | SMILES | Potency (Cavia porcellus [1]) | Change (Cavia porcellus [2]) | Change (Cavia porcellus [3]) | Change (Cavia porcellus [4]) | Change (Cavia porcellus [5]) | Change (Cavia porcellus [6]) | Change (Cavia porcellus [7]) | Change (Cavia porcellus [8]) | Change (Cavia porcellus [9]) | Change (Cavia porcellus [10]) | other results
1 | CN(C(=O)[C@H](Cc1ccccc1)NC(=O)[C@@H]1CCCN1C(=O)[C@H](CO)NC(=O)[C@H](Cc1ccccc1)NC(=O)CNC(=O)[C@@H]1CCCN1C(=O)[C@@H]1CCCN1C(=O)[C@@H](N)CCCN=C(N)N)[C@@H](CCCN=C(N)N)C(=O)O | 0.0046 | 7% | -28% | -64% |  |  |  |  |  |  | 
2 | CN(C(=O)[C@@H]1CCCN1C(=O)[C@H](CO)NC(=O)[C@H](Cc1ccccc1)NC(=O)CNC(=O)[C@@H]1CCCN1C(=O)[C@@H]1CCCN1C(=O)[C@@H](N)CCCN=C(N)N)[C@@H](Cc1ccccc1)C(=O)N[C@@H](CCCN=C(N)N)C(=O)O (H-RPPGFSP[NMeF]R-OH) | 0.015 | -88% | -75% | -97% | -41% | -27% | -6% | -17% | -81% | -60% | 
3 | CN(C(=O)CNC(=O)[C@@H]1CCCN1C(=O)[C@@H]1CCCN1C(=O)[C@@H](N)CCCN=C(N)N)[C@@H](Cc1ccccc1)C(=O)N[C@@H](CO)C(=O)N1CCC[C@H]1C(=O)N[C@@H](Cc1ccccc1)C(=O)N[C@@H](CCCN=C(N)N)C(=O)O (H-RPPG[NMeF]SPFR-OH) | 0.01 | 1% | -31% | -32% |  |  |  |  |  |  | 
4 | CN(CC(=O)N[C@@H](Cc1ccccc1)C(=O)N[C@@H](CO)C(=O)N1CCC[C@H]1C(=O)N[C@@H](Cc1ccccc1)C(=O)N[C@@H](CCCN=C(N)N)C(=O)O)C(=O)[C@@H]1CCCN1C(=O)[C@@H]1CCCN1C(=O)[C@@H](N)CCCN=C(N)N (H-RPP[Sar]FSPFR-OH) | 0.0039 | -85% | -58% | -25% | -9% | 5% | -32% | -20% | 21% | -27% | Change (Cavia porcellus [11]): -69%; Change (Cavia porcellus [12]): -70%; Change (Cavia porcellus [13]): -40%
5 | CN[C@@H](CCCN=C(N)N)C(=O)N1CCC[C@H]1C(=O)N1CCC[C@H]1C(=O)NCC(=O)N[C@@H](Cc1ccccc1)C(=O)N[C@@H](CO)C(=O)N1CCC[C@H]1C(=O)N[C@@H](Cc1ccccc1)C(=O)N[C@@H](CCCN=C(N)N)C(=O)O (H-[NMeR]PPGFSPFR-OH) | 0.61 |  |  |  |  |  |  |  |  |  | Change (Cavia porcellus [14]): -97%; Change (Cavia porcellus [15]): -67%; Change (Cavia porcellus [16]): -28%; Change (Cavia porcellus [17]): -100%; Change (Cavia porcellus [18]): -88%; Change (Cavia porcellus [19]): -100%; Change (Cavia porcellus [20]): -88%; Change (Cavia porcellus [21]): -100%; Change (Cavia porcellus [22]): -29%; Change (Cavia porcellus [23]): -95% and -83%; Change (Cavia porcellus [24]): -100%
6 | N=C(N)NCCC[C@H](NC(=O)[C@H](Cc1ccccc1)NC(=O)[C@@H]1CCCN1C(=O)[C@H](CO)NC(=O)[C@H](Cc1ccccc1)NC(=O)CNC(=O)[C@@H]1CCCN1C(=O)[C@@H]1CCCN1C(=O)[C@@H](N)CCCNC(=N)N)C(=O)O [BRADYKININ] (H-RPPGFSPFR-OH) |  |  |  |  |  |  |  |  |  |  | Potency (Cavia porcellus [25]): 1
